# Experimental data reported in PMC11520665 (Critical Care, 2024).
# Experiment: Safety: treatment-emergent adverse events
# Type: in vivo, patients (adults)
# Settings: safety population
# Method in brief: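 Post-hoc pooled data from two randomised, double-blind, double-dummy trials. The safety population was adults in the ICU at randomisation who received ≥1 dose. Dosing was IV test compound weekly (400 mg Day 1, 200 mg Day 8, optional later 200 mg) or IV comparator echinocandin daily (70 mg Day 1, then 50 mg/day). TEAEs ran from dosing to follow-up, coded MedDRA 23.0, graded mild/moderate/severe, and summarised descriptively.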
# [1] = ICU at randomisation, n=46 rezafungin, n=67 caspofungin
# [2] = ICU at randomisation, number of events per severity
substance,measurement,setting,value
Caspofungin,"TEAE: Abdominal abscess, patients",[1],4 (6.0) n (%)
same,"TEAE: Abdominal pain, patients",[1],4 (6.0) n (%)
same,"TEAE: Acidosis, patients",[1],4 (6.0) n (%)
same,"TEAE: Acute kidney injury, patients",[1],4 (6.0) n (%)
same,"TEAE: Anaemia, patients",[1],7 (10.4) n (%)
same,"TEAE: Atrial fibrillation, patients",[1],3 (4.5) n (%)
same,"TEAE: Bradycardia, patients",[1],5 (7.5) n (%)
same,"TEAE: Constipation, patients",[1],4 (6.0) n (%)
same,"TEAE: Decubitus ulcer, patients",[1],5 (7.5) n (%)
same,"TEAE: Deep vein thrombosis, patients",[1],4 (6.0) n (%)
same,"TEAE: Diarrhoea, patients",[1],7 (10.4) n (%)
same,"TEAE: Dyspnoea, patients",[1],4 (6.0) n (%)
same,"TEAE: Fluid overload, patients",[1],2 (3.0) n (%)
same,"TEAE: Hyperkalaemia, patients",[1],5 (7.5) n (%)
same,"TEAE: Hypertension, patients",[1],3 (4.5) n (%)
same,"TEAE: Hypokalaemia, patients",[1],10 (14.9) n (%)
same,"TEAE: Hypotension, patients",[1],6 (9.0) n (%)
same,"TEAE: Insomnia, patients",[1],2 (3.0) n (%)
same,"TEAE: Multiple organ dysfunction syndrome, patients",[1],3 (4.5) n (%)
same,"TEAE: Nausea, patients",[1],4 (6.0) n (%)
same,"TEAE: Peripheral oedema, patients",[1],2 (3.0) n (%)
same,"TEAE: Pleural effusion, patients",[1],4 (6.0) n (%)
same,"TEAE: Pneumonia, patients",[1],2 (3.0) n (%)
same,"TEAE: Pneumothorax, patients",[1],4 (6.0) n (%)
same,"TEAE: Pyrexia, patients",[1],6 (9.0) n (%)
same,"TEAE: Respiratory failure, patients",[1],4 (6.0) n (%)
same,"TEAE: Sepsis, patients",[1],3 (4.5) n (%)
same,"TEAE: Septic shock, patients",[1],7 (10.4) n (%)
same,"TEAE: Vomiting, patients",[1],3 (4.5) n (%)
same,≥ 1 TEAE,[1],54 (80.6) n (%)
same,≥ 1 TEAE leading to study/drug discontinuation,[1],20 (29.9) n (%)
same,≥ 1 serious TEAE,[1],38 (56.7) n (%)
same,≥ 1 study drug-related TEAE,[1],11 (16.4) n (%)
same,≥ 1 study drug-related TEAE leading to study/drug discontinuation,[1],2 (3.0) n (%)
same,≥ 1 study drug-related serious TEAE,[1],4 (6.0) n (%)
same,"TEAE: Abdominal abscess, event severity (n): mild/moderate/severe",[2],0/0/4
same,"TEAE: Abdominal pain, event severity (n): mild/moderate/severe",[2],3/0/1
same,"TEAE: Acidosis, event severity (n): mild/moderate/severe",[2],2/2/0
same,"TEAE: Acute kidney injury, event severity (n): mild/moderate/severe",[2],1/1/2
same,"TEAE: Anaemia, event severity (n): mild/moderate/severe",[2],3/4/0
same,"TEAE: Atrial fibrillation, event severity (n): mild/moderate/severe",[2],1/2/0
same,"TEAE: Bradycardia, event severity (n): mild/moderate/severe",[2],2/3/0
same,"TEAE: Constipation, event severity (n): mild/moderate/severe",[2],3/1/0
same,"TEAE: Decubitus ulcer, event severity (n): mild/moderate/severe",[2],2/2/1
same,"TEAE: Deep vein thrombosis, event severity (n): mild/moderate/severe",[2],1/3/0
same,"TEAE: Diarrhoea, event severity (n): mild/moderate/severe",[2],4/3/0
same,"TEAE: Dyspnoea, event severity (n): mild/moderate/severe",[2],1/2/1
same,"TEAE: Fluid overload, event severity (n): mild/moderate/severe",[2],1/1/0
same,"TEAE: Hyperkalaemia, event severity (n): mild/moderate/severe",[2],2/2/1
same,"TEAE: Hypertension, event severity (n): mild/moderate/severe",[2],2/0/1
same,"TEAE: Hypokalaemia, event severity (n): mild/moderate/severe",[2],8/2/0
same,"TEAE: Hypotension, event severity (n): mild/moderate/severe",[2],3/3/1
same,"TEAE: Insomnia, event severity (n): mild/moderate/severe",[2],1/1/0
same,"TEAE: Multiple organ dysfunction syndrome, event severity (n): mild/moderate/severe",[2],0/0/3
same,"TEAE: Nausea, event severity (n): mild/moderate/severe",[2],1/3/0
same,"TEAE: Peripheral oedema, event severity (n): mild/moderate/severe",[2],1/1/0
same,"TEAE: Pleural effusion, event severity (n): mild/moderate/severe",[2],1/3/0
same,"TEAE: Pneumonia, event severity (n): mild/moderate/severe",[2],1/1/0
same,"TEAE: Pneumothorax, event severity (n): mild/moderate/severe",[2],1/3/0
same,"TEAE: Pyrexia, event severity (n): mild/moderate/severe",[2],5/1/0
same,"TEAE: Respiratory failure, event severity (n): mild/moderate/severe",[2],0/0/4
same,"TEAE: Sepsis, event severity (n): mild/moderate/severe",[2],0/0/3
same,"TEAE: Septic shock, event severity (n): mild/moderate/severe",[2],0/0/7
same,"TEAE: Vomiting, event severity (n): mild/moderate/severe",[2],2/1/0
same,"Study drug-related serious TEAEs, events",each event n = 1,"ventricular tachycardia, rectal haemorrhage, hypertransaminasaemia, and anaphylactic shock"
same,"Study drug-related TEAEs that led to study discontinuation, events",two patients,ventricular tachycardia and anaphylactic shock
